Laboratory results as given in ChEMBL document CHEMBL4196006, “Aryl thiosemicarbazones for the treatment of trypanosomatidic infections” (Eur J Med Chem, 2018).
The source made the active and inactive calls. The calls are words filed in the database; no cut-off is given here.

Key:
Trypanosoma cruzi = experiment: Antitrypanosomal activity against Trypanosoma cruzi amastigote form infected in human U2OS cells assessed as parasite growth inhibition at 50 uM after 72 hrs relative to control; format: functional; details: for inhibition of growth at 50 µM: read-out: GI
Summary of the method: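 U2OS monolayers grown for 24 h, then infected with tissue-derived trypomastigotes of T. cruzi Y strain. Compounds were added 24 h after infection at 50 μM (single-point) or in dose-response, with 72 h exposure. Plates were fixed, stained and analysed by high-content imaging; activity was normalized to infected and non-infected controls. Means of at least two experiments; benznidazole as reference.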

[1] = Cytotoxicity against human 786-O cells assessed as inhibition of mitochondrial viability at 10 uM after 6 hrs by CMXRos staining based assay relative to control; format: cell-based, 786-0; details: read-out: INH
Summary of the method: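 Mitochondrial toxicity monitored by MitoTracker Red CMXRos uptake and high-content imaging; compound at 10 μM, triplicate.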

Aurora kinase B = Aurora kinase B (Homo sapiens, UniProt Q96GD4); experiment: Inhibition of recombinant full-length human aurora B kinase expressed in baculovirus system at 10 uM using MBP as substrate incubated for 45 mins by ADP-glo kinase assay; details: probe MBP
Summary of the method: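 Aurora B activity measured as ADP formation via coupled luciferase ADP-Glo luminescence; single-point at 10 μM, triplicate.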

[2] = Cytotoxicity against human A549 cells assessed as growth inhibition at 10 uM after 48 hrs by CellTiter-Glo assay relative to control; values are per cent of control; details: A549 cells
CYP2D6 = CYP2D6 (Homo sapiens, UniProt P10635); experiment: Inhibition of human microsomal CYP2D6 expressed in baculovirus infected BTI-TN-5B1-4 cells at 10 uM incubated for 30 mins by luciferase assay relative to control; format: ADME
Summary of the method: (§1)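 CYP1A2, 2C9, 2C19, 2D6 and 3A4 in microsomes from baculovirus-infected insect cells, each with a P450-Glo luminogenic substrate. Inhibition read as loss of light; single-point at 10 μM, triplicate.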

[3] = Cytotoxicity against human WI38 cells assessed as growth inhibition at 10 uM after 48 hrs by CellTiter-Glo assay relative to control; values are per cent of control; details: WI38 cells
[4] = Cytotoxicity against human THP1 cells assessed as viable cells at 100 uM after 72 hrs by MTT assay relative to control; format: cell-based, THP-1; details: read-out: Activity
Summary of the method: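 THP-1-derived macrophages exposed to compounds for 72 h, tested at 100 μM or in dose-response; viability read by MTT colorimetric assay.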

Trypanosoma brucei [5] = experiment: Potentiation of methotrexate-induced antitrypanosomal activity against Trypanosoma brucei Lister 427 bloodstream form at 10 uM after 72 hrs by resazurin dye-based assay relative to control; format: functional
Trypanosoma brucei [6] = experiment: Antitrypanosomal activity against Trypanosoma brucei Lister 427 bloodstream form assessed as parasite growth inhibition at 50 uM after 72 hrs by SYBR Green assay relative to control; format: functional; details: for inhibition of growth at 50 µM: Lister 427, 72 h, read-out: GI
[7] = molecular target: T1, Pteridine reductase, putative (Trypanosoma brucei) (UniProt Q581W1); experiment: Inhibition of Trypanosoma brucei PTR1 at 50 uM using H2B as substrate in presence of NADPH by photometric analysis relative to control
T1 sequence (whole entry): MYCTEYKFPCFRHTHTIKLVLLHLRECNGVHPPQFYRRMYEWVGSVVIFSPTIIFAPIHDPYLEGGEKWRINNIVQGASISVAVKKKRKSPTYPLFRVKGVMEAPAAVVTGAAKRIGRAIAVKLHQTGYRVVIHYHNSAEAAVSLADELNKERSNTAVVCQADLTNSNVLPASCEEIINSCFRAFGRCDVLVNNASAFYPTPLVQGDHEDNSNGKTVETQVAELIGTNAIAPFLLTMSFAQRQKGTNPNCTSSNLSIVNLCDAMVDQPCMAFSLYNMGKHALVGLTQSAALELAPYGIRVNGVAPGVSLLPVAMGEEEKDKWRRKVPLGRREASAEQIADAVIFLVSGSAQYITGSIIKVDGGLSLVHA

CYP2C19 = CYP2C19 (Homo sapiens, UniProt P33261); experiment: Inhibition of human microsomal CYP2C19 expressed in baculovirus infected BTI-TN-5B1-4 cells at 10 uM incubated for 30 mins by luciferase assay relative to control; format: ADME; summary of the method: as §1
CYP2C9 = CYP2C9 (Homo sapiens, UniProt P11712); experiment: Inhibition of human microsomal CYP2C9 expressed in baculovirus infected BTI-TN-5B1-4 cells at 10 uM incubated for 30 mins by luciferase assay relative to control; format: ADME; summary of the method: as §1
CYP3A4 = CYP3A4 (Homo sapiens, UniProt P08684); experiment: Inhibition of human microsomal CYP3A4 expressed in baculovirus infected BTI-TN-5B1-4 cells at 10 uM incubated for 30 mins by luciferase assay relative to control; format: ADME; summary of the method: as §1
Leishmania infantum = experiment: Antileishmanial activity against Leishmania infantum amastigote form assessed as parasite growth inhibition at 50 uM after 72 hrs by steady-Glo reagent based assay relative to control; format: functional; details: read-out: GI
Summary of the method: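 Intramacrophage L. infantum amastigotes in THP-1-derived macrophages, tested at 50 μM or in dose-response. Plates held 72 h at 37 °C, 5% CO2. Medium was replaced by PBS, macrophages lysed, and parasites read by Steady-Glo luminescence. High-content imaging gave host cell number, infection ratio (infected/total cells) and parasites per infected cell. Values are means of at least two independent experiments.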

CYP1A2 = molecular target: T2, CYP1A2 (Homo sapiens, UniProt P05177); experiment: Inhibition of human microsomal CYP1A2 expressed in baculovirus infected BTI-TN-5B1-4 cells at 10 uM incubated for 30 mins by luciferase assay relative to control; format: ADME; summary of the method: as §1
T2 sequence (P05177 whole entry): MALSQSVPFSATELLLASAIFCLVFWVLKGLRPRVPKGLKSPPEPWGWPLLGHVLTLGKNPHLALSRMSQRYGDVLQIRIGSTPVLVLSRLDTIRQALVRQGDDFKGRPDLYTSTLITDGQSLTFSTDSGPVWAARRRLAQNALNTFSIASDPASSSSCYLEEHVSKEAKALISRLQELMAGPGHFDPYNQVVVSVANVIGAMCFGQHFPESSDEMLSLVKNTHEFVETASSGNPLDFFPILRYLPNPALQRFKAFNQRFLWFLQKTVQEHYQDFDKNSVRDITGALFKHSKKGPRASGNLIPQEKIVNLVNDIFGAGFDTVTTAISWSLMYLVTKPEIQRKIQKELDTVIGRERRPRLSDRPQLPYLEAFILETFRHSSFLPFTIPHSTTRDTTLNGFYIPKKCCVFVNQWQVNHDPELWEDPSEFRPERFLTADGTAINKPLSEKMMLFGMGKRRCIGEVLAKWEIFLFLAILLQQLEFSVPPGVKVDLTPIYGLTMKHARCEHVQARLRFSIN

Trypanosoma brucei [8] = experiment: Potentiation of methotrexate-induced antitrypanosomal activity against Trypanosoma brucei Lister 427 bloodstream form at 10 uM after 72 hrs by resazurin dye-based assay; format: functional
[9] = Cytotoxicity against human U2OS cells assessed as viable cells at 50 uM after 72 hrs by MTT assay relative to control; format: cell-based; details: read-out: Activity
hERG (KCNH2) = hERG (KCNH2) (Homo sapiens, UniProt Q12809); experiment: Inhibition of human ERG at 10 uM incubated for 2 hrs by fluorescence polarisation assay relative to control
Trypanosoma brucei [10] = experiment: Antitrypanosomal activity against Trypanosoma brucei Lister 427 bloodstream form at 10 uM after 72 hrs by resazurin dye-based assay relative to control; format: functional
[11] = molecular target: T3, Pteridine reductase 1 (Leishmania major) (UniProt Q01782); experiment: Inhibition of Leishmania major PTR1 at 50 uM using H2B as substrate in presence of NADPH by photometric analysis relative to control
T3 sequence (whole entry): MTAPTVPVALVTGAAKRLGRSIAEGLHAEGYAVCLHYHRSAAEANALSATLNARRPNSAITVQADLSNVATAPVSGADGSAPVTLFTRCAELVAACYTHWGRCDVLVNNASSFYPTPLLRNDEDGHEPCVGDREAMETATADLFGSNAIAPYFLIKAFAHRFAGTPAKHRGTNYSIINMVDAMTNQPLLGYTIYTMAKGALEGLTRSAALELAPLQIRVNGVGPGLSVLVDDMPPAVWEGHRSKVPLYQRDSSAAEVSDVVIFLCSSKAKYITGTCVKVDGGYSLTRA

Sequence of CYP2C9 (P11712 whole entry): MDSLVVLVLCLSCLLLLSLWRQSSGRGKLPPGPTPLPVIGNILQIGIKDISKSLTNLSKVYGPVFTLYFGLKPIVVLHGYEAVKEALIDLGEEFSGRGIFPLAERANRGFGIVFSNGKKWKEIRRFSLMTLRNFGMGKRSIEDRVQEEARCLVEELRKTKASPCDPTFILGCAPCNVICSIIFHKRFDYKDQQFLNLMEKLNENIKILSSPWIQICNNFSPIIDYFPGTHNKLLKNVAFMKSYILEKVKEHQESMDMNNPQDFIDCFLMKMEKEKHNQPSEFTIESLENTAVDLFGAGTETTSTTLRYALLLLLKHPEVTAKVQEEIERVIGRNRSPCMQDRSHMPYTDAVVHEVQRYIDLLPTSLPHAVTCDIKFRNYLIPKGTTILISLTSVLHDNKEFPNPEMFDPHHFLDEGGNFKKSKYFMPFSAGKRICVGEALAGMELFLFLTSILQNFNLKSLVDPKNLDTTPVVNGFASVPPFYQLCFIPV
Sequence of CYP3A4 (P08684 whole entry): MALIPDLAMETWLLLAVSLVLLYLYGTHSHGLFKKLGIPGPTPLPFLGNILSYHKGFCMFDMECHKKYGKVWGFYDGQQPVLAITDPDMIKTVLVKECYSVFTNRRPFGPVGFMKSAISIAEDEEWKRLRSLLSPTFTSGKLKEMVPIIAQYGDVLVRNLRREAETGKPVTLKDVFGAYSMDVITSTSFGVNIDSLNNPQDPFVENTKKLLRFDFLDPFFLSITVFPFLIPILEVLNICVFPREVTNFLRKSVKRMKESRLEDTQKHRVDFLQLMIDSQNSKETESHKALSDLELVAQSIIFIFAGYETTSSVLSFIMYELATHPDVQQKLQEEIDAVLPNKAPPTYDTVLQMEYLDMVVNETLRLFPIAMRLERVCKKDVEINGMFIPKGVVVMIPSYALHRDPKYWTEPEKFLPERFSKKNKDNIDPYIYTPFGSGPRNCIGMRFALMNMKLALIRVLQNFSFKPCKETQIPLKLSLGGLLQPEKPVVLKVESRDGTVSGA
Sequence of CYP2C19 (P33261 whole entry): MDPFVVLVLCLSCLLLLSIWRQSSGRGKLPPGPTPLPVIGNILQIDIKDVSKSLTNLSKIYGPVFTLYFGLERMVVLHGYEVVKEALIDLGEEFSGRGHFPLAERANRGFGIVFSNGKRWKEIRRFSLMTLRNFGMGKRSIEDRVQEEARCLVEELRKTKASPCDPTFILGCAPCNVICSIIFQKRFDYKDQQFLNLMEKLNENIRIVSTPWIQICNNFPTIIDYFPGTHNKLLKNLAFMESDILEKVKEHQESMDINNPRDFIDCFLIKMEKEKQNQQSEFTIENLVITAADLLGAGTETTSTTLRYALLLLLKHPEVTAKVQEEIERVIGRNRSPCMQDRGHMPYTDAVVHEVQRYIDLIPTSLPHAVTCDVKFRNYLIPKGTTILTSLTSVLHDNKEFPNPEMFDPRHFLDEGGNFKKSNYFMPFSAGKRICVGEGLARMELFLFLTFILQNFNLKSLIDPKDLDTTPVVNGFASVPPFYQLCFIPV
Sequence of Aurora kinase B (Q96GD4 whole entry): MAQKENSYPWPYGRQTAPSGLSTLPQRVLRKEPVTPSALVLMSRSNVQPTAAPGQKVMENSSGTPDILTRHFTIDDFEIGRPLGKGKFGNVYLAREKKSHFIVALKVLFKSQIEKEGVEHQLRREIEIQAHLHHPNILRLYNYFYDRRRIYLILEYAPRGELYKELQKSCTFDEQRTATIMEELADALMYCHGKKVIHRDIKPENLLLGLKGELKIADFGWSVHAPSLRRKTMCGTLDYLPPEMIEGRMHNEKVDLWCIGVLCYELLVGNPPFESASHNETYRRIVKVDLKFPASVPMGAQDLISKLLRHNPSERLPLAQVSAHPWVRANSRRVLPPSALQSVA
Sequence of hERG (KCNH2) (Q12809 whole entry): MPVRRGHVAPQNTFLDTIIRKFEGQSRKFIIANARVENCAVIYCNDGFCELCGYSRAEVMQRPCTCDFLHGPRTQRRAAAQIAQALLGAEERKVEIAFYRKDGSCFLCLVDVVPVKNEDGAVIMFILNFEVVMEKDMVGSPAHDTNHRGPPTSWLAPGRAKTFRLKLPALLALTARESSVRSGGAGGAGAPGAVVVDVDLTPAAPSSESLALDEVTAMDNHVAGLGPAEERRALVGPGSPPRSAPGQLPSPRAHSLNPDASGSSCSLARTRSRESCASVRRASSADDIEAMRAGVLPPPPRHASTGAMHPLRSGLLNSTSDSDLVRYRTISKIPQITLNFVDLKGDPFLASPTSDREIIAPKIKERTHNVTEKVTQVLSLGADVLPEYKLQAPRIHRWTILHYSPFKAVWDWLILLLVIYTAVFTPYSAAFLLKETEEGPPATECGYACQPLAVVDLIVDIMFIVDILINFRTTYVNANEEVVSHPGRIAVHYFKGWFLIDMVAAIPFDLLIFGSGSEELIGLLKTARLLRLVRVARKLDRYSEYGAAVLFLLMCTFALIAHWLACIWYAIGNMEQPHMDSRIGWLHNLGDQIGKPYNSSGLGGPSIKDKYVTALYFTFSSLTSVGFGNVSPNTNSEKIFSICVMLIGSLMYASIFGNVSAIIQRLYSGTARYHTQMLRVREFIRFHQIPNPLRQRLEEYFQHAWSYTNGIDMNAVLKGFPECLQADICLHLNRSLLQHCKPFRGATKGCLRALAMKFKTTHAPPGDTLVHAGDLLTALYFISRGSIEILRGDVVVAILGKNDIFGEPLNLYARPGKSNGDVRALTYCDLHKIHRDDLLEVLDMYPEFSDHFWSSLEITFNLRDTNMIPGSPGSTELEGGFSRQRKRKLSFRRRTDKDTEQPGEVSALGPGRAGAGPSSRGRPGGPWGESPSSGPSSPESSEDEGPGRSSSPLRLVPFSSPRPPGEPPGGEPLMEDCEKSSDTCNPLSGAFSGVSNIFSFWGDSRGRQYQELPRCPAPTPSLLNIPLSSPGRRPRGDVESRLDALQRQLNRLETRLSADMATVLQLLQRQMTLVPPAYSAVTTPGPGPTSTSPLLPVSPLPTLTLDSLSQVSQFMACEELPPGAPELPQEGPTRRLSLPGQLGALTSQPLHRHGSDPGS
Sequence of CYP2D6 (P10635 whole entry): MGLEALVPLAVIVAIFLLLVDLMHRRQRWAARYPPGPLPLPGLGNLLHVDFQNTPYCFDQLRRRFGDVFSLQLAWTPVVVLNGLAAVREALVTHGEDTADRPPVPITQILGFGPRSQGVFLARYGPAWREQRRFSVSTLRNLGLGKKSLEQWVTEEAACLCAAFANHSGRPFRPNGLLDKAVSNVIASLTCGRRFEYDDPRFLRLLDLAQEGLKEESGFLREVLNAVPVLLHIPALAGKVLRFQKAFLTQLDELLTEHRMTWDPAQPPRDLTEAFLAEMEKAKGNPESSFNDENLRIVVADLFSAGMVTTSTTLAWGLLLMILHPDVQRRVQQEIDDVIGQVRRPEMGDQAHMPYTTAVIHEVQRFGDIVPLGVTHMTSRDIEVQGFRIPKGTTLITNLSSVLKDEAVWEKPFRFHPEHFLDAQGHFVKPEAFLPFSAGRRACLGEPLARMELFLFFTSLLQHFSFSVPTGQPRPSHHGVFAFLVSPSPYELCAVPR

Row | inhibition at 0.75 h, 10 µM (Aurora kinase B) [%] | inhibition at 0.5 h, 10 µM (CYP2D6) [%] | inhibition [7] | inhibition at 0.5 h, 10 µM (CYP2C19) [%] | inhibition at 0.5 h, 10 µM (CYP2C9) [%] | inhibition at 0.5 h, 10 µM (CYP3A4) [%] | inhibition at 0.5 h, 10 µM (CYP1A2) [%] | inhibition [11] [%] | Compound | cytotoxicity at 6 h, 10 µM [1] [%] | cell growth (% of control) at 48 h, 10 µM [2] [%] | cell growth (% of control) at 48 h, 10 µM [3] [%] | viability at 72 h, 100 µM [4] [%] | Activity (Trypanosoma brucei [5]) [%] | inhibition of growth at 50 µM (Leishmania infantum) [%] | PF (Trypanosoma brucei [8]) | viability at 72 h, 50 µM [9] [%] | inhibition at 2 h, 10 µM (hERG (KCNH2)) [%] | Activity (Trypanosoma brucei [10]) [%] | inhibition of growth at 50 µM (Trypanosoma cruzi) [%] | inhibition of growth at 50 µM (Trypanosoma brucei [6]) [%] | also measured
1 | -3.81 | 76.9 | 0.16% | 48.4 | 45.3 | 69.7 | 101 | 0.33 | NC(=S)N/N=C/c1cccc(-c2ccc3c(c2)OCO3)c1 | 15.7 | 111 | 91.9 | 2.61 | 96.33 | 46.9 | 1.53 | 81.5 | 9.13 | 38.67 | 71.3 | 61.8 | –
2 | -4.25 | 20.6 | 9.25% | -27.2 | 14.7 | 5.26 | 83.9 | 3.5 | NC(=S)N/N=C/c1cccc(-c2ccccc2)c1 | 4.4 | 110 | 111 | 45.2 | 93.5 | 35.8 | 1.77 | 112 | 5.99 | 28.5 | 20.2 | 0.9 | –

Second part, the compound before the results:

Row | Compound | inhibition at 0.75 h, 10 µM (Aurora kinase B) [%] | inhibition at 0.5 h, 10 µM (CYP2D6) [%] | inhibition [7] | inhibition at 0.5 h, 10 µM (CYP2C19) [%] | inhibition at 0.5 h, 10 µM (CYP2C9) [%] | inhibition at 0.5 h, 10 µM (CYP3A4) [%] | inhibition at 0.5 h, 10 µM (CYP1A2) [%] | inhibition [11] [%] | cytotoxicity at 6 h, 10 µM [1] [%] | cell growth (% of control) at 48 h, 10 µM [2] [%] | cell growth (% of control) at 48 h, 10 µM [3] [%] | viability at 72 h, 100 µM [4] [%] | Activity (Trypanosoma brucei [5]) [%] | inhibition of growth at 50 µM (Leishmania infantum) [%] | PF (Trypanosoma brucei [8]) | viability at 72 h, 50 µM [9] [%] | inhibition at 2 h, 10 µM (hERG (KCNH2)) [%] | Activity (Trypanosoma brucei [10]) [%] | inhibition of growth at 50 µM (Trypanosoma cruzi) [%] | inhibition of growth at 50 µM (Trypanosoma brucei [6]) [%] | also measured
3 | NC(=S)N/N=C/c1ccc(N)cc1 | -10.5 | -6.6 | 7.43% | -39.5 | 3.06 | -13.1 | -1.56 | 3.6 | -7.54 | 125 | 121 | 74.4 | 73.67 | 38.6 | 2.58 | 125 | 3.02 | 4.33 | – | – | growth inhibition (GI) (Trypanosoma cruzi): inactive; growth inhibition (GI) (Trypanosoma brucei [6]): inactive
4 | Cc1ccsc1/C=N/NC(N)=S | -5.27 | 8.57 | inactive | -20.7 | 4.24 | -8.16 | 38.3 | 1.75 | 2.15 | 91.9 | 85.4 | 76 | 34.17 | 8.28 | 1.05 | 95.8 | -5.98 | 8.33 | 24.9 | 17.3 | –
5 | NC(=S)N/N=C/c1csc2ccccc12 | -4.29 | 22.1 | 3.09% | -17.1 | 14.6 | 5.98 | 100 | 4.9 | 12.6 | 101 | 95.3 | 44.9 | 52.33 | 24.4 | 1.16 | 152 | -5.27 | 21 | 24.3 | 3.57 | –
